Results on 4 molecules are retold here after publication PMC12569033 (Nature Communications, 2025).

“Also recorded” adds a separate entry of the source.

Test [1] has as its target near-full-length dmIR (residues 1–50, 151–1675, D1519N) (Drosophila melanogaster) (UniProt P09208). The test is described as follows: cryo-EM structure.
Test [2] relates to dmIR wild-type (WT). Put plainly: Cell-based dmIR activation. The arrangement: species or system Drosophila melanogaster. To be noted: 10 min; for dmIR autophosphorylation, in words / Efficacy (signal in amplitude) relative to DILP5: dose response Fig. 1a; for Efficacy (signal in amplitude) relative to DILP5: of the efficacy/maximum of DILP5; for dmIR WT autophosphorylation on stimulation, in words: 100 nM, Fig. 2f, g.

In test [3] the test system is dmIR F1044A. The test is described as follows: dmIR autophosphorylation assay, F1044A mutant. Conditions: 100 nM ligand, 10 min. The test is classed as cell-based, Drosophila melanogaster. A digest of the protocol: (§1)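 Site-directed dmIR point mutants (C-terminal MYC tag) were transfected into 293FT cells alongside WT. After 1 day, cells were serum-starved 16–18 h, then treated 10 min with 100 nM DILP2 or DILP5. Lysates were blotted with anti-pY1150/1151 and anti-Myc. pY-dmIR was normalized to total dmIR and expressed relative to WT with the same ligand. Data are mean ± sem of ≥3 independent experiments, analysed by two-way ANOVA with Dunnett test versus WT.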

Test [4] relates to dmIR Q1040A. The test is described as follows: dmIR autophosphorylation assay, Q1040A mutant. The format is cell-based, Drosophila melanogaster. Conditions: 100 nM ligand, 10 min. The essentials: as §1
In test [5] the test system is glycogen phosphorylase; sterile 20-like kinase; tramtrack. Conditions: cited from earlier work.
For test [6], the system named is dmIR K1256A. Put plainly: dmIR autophosphorylation assay, K1256A mutant. The test is classed as cell-based, Drosophila melanogaster. To be noted: 100 nM ligand, 10 min. The essentials:
(§2)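 Full-length wDah dmIR with a C-terminal MYC tag, mutated by site-directed mutagenesis, was transiently transfected into 293FT cells. After 1 day, cells were serum-starved for 16–18 h, then exposed to 100 nM synthetic DILP for 10 min. Lysates were immunoblotted for pY1548/1549 and Myc, and pY signal was normalized to total dmIR relative to WT receiving the same treatment. Independent experiments were analysed by two-way ANOVA with Dunnett's test, mean ± sem.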

The test system of test [7] is dmIR D1251R. The test is described as follows: dmIR autophosphorylation assay, D1251R mutant. The format is cell-based, Drosophila melanogaster. To be noted: 100 nM ligand, 10 min. The essentials: as §2
Test [8] concerns Drosophila S2 cells. Conditions: single peptide applied to cultured Drosophila S2 cells; cited from earlier work.
The test system of test [9] is dmIR R848A. The test is described as follows: dmIR autophosphorylation assay, R848A mutant. The test is classed as cell-based, Drosophila melanogaster. To be noted: 100 nM ligand, 10 min. A digest of the protocol: as §1
Test [10] relates to dmIR S820R. Put plainly: dmIR autophosphorylation assay, S820R mutant. The test is classed as cell-based, Drosophila melanogaster. To be noted: 100 nM DILP5, 10 min. A digest of the protocol: as §2
Test [11] has as its system dmIR Δ602–609. Put plainly: dmIR autophosphorylation assay, Δ602–609 mutant. To be noted: Δ602–609, 100 nM DILP5, 10 min. The format is cell-based, Drosophila melanogaster. A digest of the protocol:
as §2

In test [12] the test system is dmIR R657A. The test is described as follows: dmIR autophosphorylation assay, R657A mutant. The format is cell-based, Drosophila melanogaster. To be noted: 100 nM DILP5, 10 min. The essentials:
as §2

Test [13] has as its system dmIR V889R. The test is described as follows: dmIR autophosphorylation assay, V889R mutant. The test is classed as cell-based, Drosophila melanogaster. To be noted: 100 nM DILP5, 10 min. A digest of the protocol: as §2

As for “Drosophila insulin-like peptide 5 (DILP5) (ligand)”, the stoichiometry N (DILP5 molecules per dmIR dimer) in [1] turned out to be 3.

As for “Drosophila insulin-like peptide 1 [DILP1]”, the “dmIR autophosphorylation, in words (Fig. 5f, g)” value in test [2] (1000 nM DILP1, 100 nM DILP5 or combination) is “lower levels of dmIR autophosphorylation compared to DILP5”. For the same molecule, in test [2] (293FT), the “dmIR autophosphorylation, in words” value is recorded as “lowest level of dmIR autophosphorylation; also recorded: lowest efficacy in activating dmIR” and the “Efficacy (signal in amplitude) relative to DILP5” value is given as “about 50%”.

B1: Drosophila insulin-like peptide 2 (peptide, UniProt Q9VT51 27-137, looked up)
Insulin-like peptide 2: TLCSEKLNEVLSMVCEEYNPVIPHKRAMPGADSDLDALNPLQFVQEFEEEDNSISEPLRSALFPGSYLGGVLNSLAEVRRRTRQRQGIVERCCKKSCDMKALREYCSVVRN
For the molecule B1, the “Effect of receptor mutation on ligand-induced activation, in words” value (“Effect of receptor mutation” for short) in [3] is listed as “reduced receptor autophosphorylation”; in test [4] it was “reduced receptor autophosphorylation”; in test [6], “defects in DILP5- or DILP2-dependent dmIR activation”; in test [7] it was “defects in DILP5- or DILP2-dependent dmIR activation”; in [9], “reduced receptor autophosphorylation”. Also, the “Protein phosphorylation changes, in words” value in test [5] is reported as “represses the phosphorylation of glycogen phosphorylase”. Besides, the “dmIR WT autophosphorylation on stimulation, in words” value in [2] (293FT) was “significantly increased autophosphorylation of dmIR WT”. Besides, in test [2] (293FT), the “dmIR autophosphorylation, in words” value was “less effective than DILP5”. For the same molecule, the “Efficacy (signal in amplitude) relative to DILP5” value in test [2] (293FT) was “approximately 75%”. In addition, the “Phosphorylation of Akt (pAkt), in words” value in [8] was “only stimulates an early spike of pAkt”.

B2: Drosophila insulin-like peptide 5 (peptide, UniProt Q7KUD5 23-108, looked up)
Insulin-like peptide 5: ANSLRACGPALMDMLRVACPNGFNSMFAKRGTLGLFDYEDHLADLDSSESHHMNSLSSIRRDFRGVVDSCCRKSCSFSTLRAYCDS
Take B2: the “Effect of receptor mutation” value is “reduced receptor autophosphorylation” in test [3]; “modest but statistically significant reduction in dmIR phosphorylation” in test [10]; “reduced receptor autophosphorylation” in test [4]; “impaired DILP5-induced activation of dmIR” in test [11]; “defects in DILP5- or DILP2-dependent dmIR activation” in test [6]; “defects in DILP5- or DILP2-dependent dmIR activation” in test [7]. The figures for the “Effect of receptor mutation” value in [9], in test [12] and in [13] were “reduced receptor autophosphorylation”, “impaired DILP5-induced activation of dmIR” and “modest but statistically significant reduction in dmIR phosphorylation”, respectively. In test [5], the “Protein phosphorylation changes, in words” value is “increases the phosphorylation of sterile 20-like kinase and tramtrack”. In addition, the “dmIR WT autophosphorylation on stimulation, in words” value in [2] (293FT) is “significantly increased autophosphorylation of dmIR WT”. Also, in test [2] (293FT), the “Concentration at which saturation of dmIR autophosphorylation is observed” value is recorded as 300 nM. Also, the “dmIR autophosphorylation, in words” value in [2] (293FT) is reported as “increased dmIR autophosphorylation in a dose-dependent manner; also recorded: higher levels of dmIR autophosphorylation”. The “Phosphorylation of Akt (pAkt), in words” value in test [8] is “robust and sustained phosphorylation of Akt (pAkt)”.
